PGC1a acetyl inh: modulators of PGC1a acetylation | U2OS PGC1a acetylation, AlphaScreen anti-acetyl-lysine; with virally co-expressed GCN5 acetyltransferase | inhibition, % at 15.6 µM | AID 651687 | 350,000 compounds, 0.17% hits;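 active = every replicate shows inhibition of at least 40%; inconclusive = mean inhibition at least 40% but some replicate below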;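 also: 0% = neutral control wells and 100% = positive control wells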
S100A4 inh HTS: S100A4-myosin IIA interaction inhibition; P26447; S100A4/TAMRA-MyoIIA peptide fluorescence polarization; inhibition, % at 10.7 µM; 360,000 compounds, 0.14% hits;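 active = mean inhibition of at least 70% across replicates, with every replicate also reaching that level; inconclusive = mean inhibition reaches 70% but some replicates fall short; inactive = mean inhibition below 70%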
Target sequence (P26447 whole entry, looked up): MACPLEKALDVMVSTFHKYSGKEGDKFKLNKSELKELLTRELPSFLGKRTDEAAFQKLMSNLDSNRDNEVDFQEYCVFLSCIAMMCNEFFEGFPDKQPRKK
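Compound dosing: one dose per compound; test system: human S100A4 monomer with TAMRA-labelled myosin IIA peptide; probe or stimulus: TAMRA-labelled myosin IIA heavy-chain peptide probe, 5 nM; medium: HEPES buffer with Ca2+, pH 7.2; schedule: 5 min incubation before reading; benchmarks: neutral control DMSO, positive control TFP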
C2C12 statin: protects C2C12 myotubes from simvastatin toxicity; rescue of ATP level, % at 7.49 µM; 330,000 compounds, 0.78% hits; ATP luminescence, 48 h; scaled: DMSO 0, geranylgeraniol control 100;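 active = mean ATP rescue above about 67%, or every replicate alone reaching that limit, limit read from the data, passing the limit was not always enough; inconclusive = no clear call, values can overlap the other calls; inactive = mean under the limit and some replicate under it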;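 also: myotubes were challenged with 10 µM simvastatin during compound exposure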
Cneo AK release: causes C. neoformans cell lysis | adenylate kinase release luminescence, 4 h; normalised: neutral wells 0, clomiphene wells 100 | lysis activity, % at 15 µM | 360,000 compounds, 0.2% hits;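 active = mean lysis activity across replicates of at least 80%, whatever share of replicates individually reach that level; inactive = mean lysis activity below 80%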
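read-out = cell lysis signal | test system = log-phase Cryptococcus neoformans yeast cells | input = cells at 5 × 10^6 per mL | medium = fresh YPD growth medium | signal = luminescent adenylate kinase detection reagent | timing = 4 h at 37 °C static, read 1 h later | dosing = single dose | controls = Clomiphene as positive lysis control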
SIRT5 block: inhibitors of human sirtuin-5 desuccinylase; inhibition, % at 15 µM; Purified SirT5, succinyl-peptide AMC, trypsin-coupled fluorescence; AID 652115; 330,000 compounds, 1.1% hits; Q9NXA8; in the data active = inhibition above about 15%; inconclusive = no clear call, values can overlap the other calls
Target sequence (Q9NXA8 whole entry, looked up): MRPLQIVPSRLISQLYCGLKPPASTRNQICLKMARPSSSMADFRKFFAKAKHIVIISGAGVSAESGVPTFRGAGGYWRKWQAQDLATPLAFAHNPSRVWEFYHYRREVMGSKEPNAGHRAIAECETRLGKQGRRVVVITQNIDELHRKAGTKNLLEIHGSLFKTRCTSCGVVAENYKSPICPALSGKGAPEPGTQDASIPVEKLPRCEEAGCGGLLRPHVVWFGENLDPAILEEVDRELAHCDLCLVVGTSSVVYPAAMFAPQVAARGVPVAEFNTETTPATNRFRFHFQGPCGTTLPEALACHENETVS
rRNA inh HTS: inhibitors of bacterial rRNA selective over humanized ribosomes | E. coli WT GFP vs humanized-ribosome RFP mutants, fluorescence, 24 h; stronger effect = lower value; DMSO median 0, no signal -100 | GFP signal change (wild-type ribosome), % (concentration not given with the values) | 350,000 compounds, 1.6% hits | AID 720706;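 active = significant combined selectivity score with lowered wild-type GFP, culture density cut under 30%, mutant RFP and density less affected; inactive = any of these conditions unmet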
Numbers without * were called inactive; ? = inconclusive; / = not tested or not shown; ! = not confirmed by another sample. An excerpt weighted towards active compounds, which were near 3% of everything screened.

SMILES | PGC1a acetyl inh | S100A4 inh HTS | C2C12 statin | Cneo AK release | SIRT5 block | rRNA inh HTS
C[C@@H]1CN([C@H](C)CO)C(=O)Cc2cc(NC(=O)Nc3ccccc3)ccc2O[C@@H]1CN(C)CC1CC1 | / | / | / | / | / | -9
O=C(Nc1cccc(Cl)c1)C1CCCN(S(=O)(=O)c2ccc(F)cc2)C1 (stereo not drawn) | -11 | / | 125* | -1 | / | /
O=C(C[C@@H]1C[C@@H]2c3cc(NC(=O)C4CCC4)ccc3O[C@@H]2[C@@H](CO)O1)NCc1cccc(F)c1 | -7 | -1 | -7 | 2 | -1 | -1
C[C@@H]1CN([C@@H](C)CO)C(=O)c2cccc(NS(=O)(=O)c3ccc(F)cc3)c2O[C@H]1CN(C)C(=O)Nc1ccccc1 | -9 | -8 | 14 | -2 | 22* | /
O=C(O)c1cccc(S(=O)(=O)N(Cc2ccccc2)c2ccc(Cl)cc2)c1 | -1 | -1 | 21 | -1 | 3 | -44*
C[C@H](CO)N1C[C@H](C)[C@H](CN(C)C(=O)Nc2ccc3c(c2)OCO3)Oc2ccc(NC(=O)CCN3CCOCC3)cc2C1=O | -6 | 6 | -20 | 9 | -5 | 0
C(=N/Nc1nccs1)/c1cccnc1 | 4 | 1 | / | / | 19* | 6
Cc1ccc(S(=O)(=O)N(C)C[C@@H]2OCc3ccccc3-c3c(n(C)c4ccccc34)C(=O)N([C@H](C)CO)C[C@@H]2C)cc1 | 1 | 0 | 15 | / | 18*! | 11
O=C([C@H]1[C@H](CO)[C@H]2Cn3c(cccc3=O)[C@H]2N1CC1CC1)N1CCc2ccccc2C1 | / | 1 | 7 | -2 | 5 | -3
Cn1c(=O)n(C)c2cc([N+](=O)[O-])c(N3CCN(C(=O)C(C)(C)C)CC3)cc21 | -8 | 3 | / | / | 1 | -23*
Cc1ccc(C(=O)OCC(=O)Nc2ccc(C(N)=O)cc2)s1 | -9 | -5 | -2 | 0 | -5 | 8
CSc1nc(N2CCOCC2)c2c3c(sc2n1)CCC3 | 5 | / | 98* | 13 | / | /
O=C(NNc1ccccc1C(F)(F)F)c1sccc1Br | 5 | 37 | 5 | 0 | 20* | -1
C/C=C/c1ccc2c(c1)O[C@@H](CN(C)Cc1ccccc1F)[C@H](C)CN([C@H](C)CO)S2(=O)=O | 6 | 5 | / | 16 | ? | -22
COc1ccc2c3c([nH]c2c1)[C@@H](CO)N(C(=O)c1cnccn1)CC31CN(S(C)(=O)=O)C1 | 8 | -52 | / | / | -2 | -1
O=C(NNC(=O)c1cccs1)c1ccccc1 | -1 | 2 | / | / | 3 | 15
Cc1ccc(C2CC2c2n[nH]c(=S)n2-c2ccc(C)cc2)cc1 (stereo not drawn) | 12 | -1 | 118* | 17 | 7 | -53
CCCCCCCC/C=C\CCCCCCCC(=O)NCCc1ccc(O)c(O)c1 | -7 | -9 | -195 | 6 | 32* | /
CCC(=O)Nc1ccc2c(c1)C(=O)N(C)C[C@H](OC)[C@H](C)CN(Cc1cccnc1)[C@H](C)CO2 | -1 | / | 1 | 3 | -4 | 0
COc1ccc(CN2C[C@@H](CO)O[C@@H](n3cnc4c(NCc5ccc(F)cc5)ncnc43)C2)cc1 | 8 | 2 | 81* | 0 | / | /
CC(=O)N(c1nc(CCl)cs1)c1cccc(C)c1C | / | 2 | 0 | 1 | -6 | /
O=C(N[C@H]1CC[C@@H](CCn2cc(C3(O)CCCC3)nn2)O[C@H]1CO)C1CC1 | -15 | -14 | 0 | 0 | 1 | 1
COc1ccc(CCN2C(=O)CCC2(C)C(=O)NCc2cccnc2)cc1OC (stereo not drawn) | 21 | / | 22 | 1 | / | /
O=S(=O)(NC1=NCCC1)c1ccc(F)cc1 | 39 | / | 107* | -2 | / | /
Oc1ccc(-c2cn3c(n2)SCC3)cc1 | -13 | / | 97* | -2 | / | /
SMILES | PGC1a acetyl inh | S100A4 inh HTS | C2C12 statin | Cneo AK release | SIRT5 block | rRNA inh HTS
CO[C@H]1CN(C)C(=O)c2ccc(NC(=O)C3CC3)cc2OC[C@H](C)N(C(=O)c2ccccc2F)C[C@@H]1C | 8 | 14 | -16 | -1 | -2 | 1
C[C@@H]1CN([C@@H](C)CO)C(=O)c2cc(NC(=O)Cc3cn(C)c4ccccc34)ccc2O[C@H]1CN(C)S(=O)(=O)c1cccs1 | -3 | 13 | 111* | 4 | 2 | -4
CCCNC(=O)[C@H]1[C@H](CO)[C@H]2Cn3c(ccc(-c4ccccc4)c3=O)[C@@H]1N2C(=O)C1CC1 | / | 4 | -2 | -1 | -32 | -2
N#C/C(=C\c1ccc(C(=O)O)cc1)c1nc2sc3c(c2c(=O)[nH]1)CCCC3 | -1 | -3 | / | / | 20* | 15
CCCNC(=O)C[C@H]1CC[C@@H]2[C@@H](COc3ccc(NC(=O)c4ccc(C(F)(F)F)cc4)cc3C(=O)N2C)O1 | -1 | -2 | 23 | -7 | 0 | -4
O=C(COC(=O)c1ccccc1NCCO)NCCC1=CCCCC1 | 0 | -2 | -4 | 4 | -13 | -7
COc1ccccc1C=NN1CCCCCC1 | -4 | 2 | 3 | 1 | / | 9
COc1ccccc1S(=O)(=O)N[C@H]1CC[C@H](CC(=O)N2CCN(C)CC2)O[C@@H]1CO | 16 | 128* | -5 | -6 | 4 | 3
COc1cccc(C(=O)Nc2ccc3c(c2)OC[C@@H](C)N(CCc2ccccc2)C[C@@H](C)[C@@H](OC)CN(C)C3=O)c1 | -4 | 6 | -8 | -3 | 3 | -5
O=C(c1ccco1)N(CCCN1CCOCC1)c1nc(-c2ccc(F)cc2)cs1 | -21 | -11 | -18 | -1 | -9 | -33*
COc1ccc(NC(=O)Nc2cccc3c2O[C@H](CN(C)S(=O)(=O)c2ccc(OC)cc2)[C@H](C)CN([C@H](C)CO)C3=O)cc1 | -6 | -8 | -14 | 6 | -3 | -7
Cn1nnnc1Sc1ccc([N+](=O)[O-])cc1Cl | -4 | 7 | / | / | 17* | 7
S=C(NCc1ccco1)N1CCN(C(c2ccccc2)c2ccccc2)CC1 | -4 | 0 | 86* | 8 | -5 | -3
O=c1cc(-c2ccccc2)c2ccccc2[nH]1 | -2 | / | -10 | -1 | / | /
Cc1ccc(NC(=O)CN(C)Cc2ccc(Cl)cc2)cc1 | / | 2 | -1 | / | -3 | -30*

Screening data from PubChem BioAssay.
